Laboratory results published in ChEMBL document CHEMBL4364301 (Eur J Med Chem, 2019).
pIC50: −log10 of the molar value.

Legend:
Format in all cases: functional
DU-145 = test: Antiproliferative activity against human DU145 cells assessed as reduction in cell growth incubated for 96 hrs by propidium iodide based 2D monolayer assay; settings: DU-145, 96 h
Procedure, shortened: (§1)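 After 24 h recovery, compound in medium or medium alone (control wells) was added at 10 half-log concentrations from 0.0032 to 100 µM, in triplicate, with at most 0.3% DMSO. After 96 h, wells were PBS-washed, stained with 7 µg/ml PI and 0.1% Triton X-100, and fluorescence read at 530/620 nm. IC50 came from a 4-parameter fit, geometric mean.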

CWR22R = test: Antiproliferative activity against human 22Rv1 cells assessed as reduction in cell growth incubated for 96 hrs by propidium iodide based 2D monolayer assay; settings: 22Rv1, 96 h; procedure, shortened: as §1
LNCaP = test: Antiproliferative activity against human LNCAP cells assessed as reduction in cell growth incubated for 96 hrs by propidium iodide based 2D monolayer assay; procedure, shortened: as §1
VCaP = test: Antiproliferative activity against human VCaP cells assessed as reduction in cell growth incubated for 96 hrs by propidium iodide based 2D monolayer assay
Procedure, shortened: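 VCaP cells in RPMI 1640 with 10% FCS at 37 °C, 5% CO2, seeded 4,000–20,000 cells/well and left 24 h before dosing. Compounds from DMSO stocks were diluted in half-log steps in medium, 10 concentrations 0.0032–100 μM, triplicate wells, max 0.3% DMSO. After 96 h, cells were washed, stained with 7 μg/ml propidium iodide plus 0.1% Triton X-100 for 1–2 h at room temperature, and fluorescence read at ex 530/em 620 nm.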

| SMILES | pIC50 (DU-145) | pIC50 (CWR22R) | pIC50 (LNCaP) | pIC50 (VCaP) |
| --- | --- | --- | --- | --- |
| CC(O)(CS(=O)(=O)c1ccc(OC(F)(F)F)cc1)C(=O)Nc1ccc(S(F)(F)(F)(F)F)cc1 (racemic) | 4.41 | 4.28 | 4.03 | 4.02 |
| CC(O)(CS(=O)(=O)c1cc(C(F)(F)F)cc(C(F)(F)F)c1)C(=O)Nc1ccc(S(F)(F)(F)(F)F)cc1 (racemic) | 4.61 | 4.90 | 4.88 | 4.80 |
| CC(O)(COc1cc(C(F)(F)F)cc(C(F)(F)F)c1)C(=O)Nc1cccc(C(F)(F)C(F)(F)F)c1 (racemic) | 5.01 | 5.35 | 5.33 | 5.10 |
| CC(O)(CS(=O)(=O)c1cccc(S(F)(F)(F)(F)F)c1)C(=O)Nc1cccc(S(F)(F)(F)(F)F)c1 (racemic) | 4.53 | 4.81 | 4.93 | 4.72 |
